From PubChem BioAssay come the findings set out here.

Values without a mark were called inactive. Results filed as inconclusive are left out. Active and inactive are the calls of the source.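 How the source made its calls, unless noted: active means viability increase at or above a cutoff of the median across tested compounds plus 3 SD (cut at about 8.5% in these data, passing the limit was not always enough); inconclusive means some gains above the cutoff, reason not given; inactive means the rest.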

The nature of assay [1]: OD615 S. cerevisiae growth inhibition, permissive medium, pilot counter-assay, permissive growth control for S. cerevisiae lifespan shortening project (AID 705;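 active means growth inhibition above 25% in both replicates, a cutoff set 3 SD above the mean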). Particulars: OD615, 24 h, at 10 µM, active compounds read high. The procedure, abridged: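 assay system = Saccharomyces cerevisiae strain carrying genetically modified DeaD replicative-lifespan system | technique = absorbance (optical density) at 615 nm | buffer or medium = permissive raffinose/galactose medium | timing = cells pre-grown 4 h, then 24 h compound exposure, 30 °C humidified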

Assay [2] in a line: Restrictive medium S. cerevisiae growth inhibition, OD615, pilot screen of yeast lifespan reduction project, restrictive growth control (AID 706;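 active means growth inhibition above a set limit, 3 SD over mean compound inhibition, in both replicates, cut at about 43% in these data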;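 further: modified DeaD lifespan yeast strain shifted to restrictive glucose medium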). Particulars: OD615, 48 h, at 10 µM, active compounds read high. The procedure, abridged:
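System: modified S. cerevisiae. Buffer or medium: CSMM-D glucose medium. Incubation: 4 h pre-growth plus 48 h compound exposure, 30 °C. Detection: absorbance (optical density) measured at 615 nm.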

Assay [3] can be described thus: viability gain of MRP-1-high H69AR cells under doxorubicin, pilot screen, MRP-1 activator project, CellTiter-Glo, duplicate (AID 807).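 Further: compound pretreatment 18-22 h then 72 h combined with doxorubicin; 0% = doxorubicin alone and 100% = vehicle without doxorubicin.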 The note with it: H69AR viability with doxorubicin, CellTiter-Glo luminescence; at 10 µM; active compounds read high.
Assay [4] is described as follows: growth suppression of beta-catenin knockout HCT116, pilot screen, human colon tumor cells (AID 823;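 active means cell viability at or below a set limit in both duplicate runs, the limit being the all-compound median minus 4 SD, cut at about 23% in these data, passing the limit was not always enough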;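 further: 0% = wells killed by 20 µM Hyamine and 100% = untreated DMSO cell wells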). Particulars: CellTiter-Glo, 60 h, at 10 µM, active compounds read low.
The nature of assay [5]: growth suppression of PTEN-deleted HCT116, pilot screen, cell-based, HCT116 clonal line, CellTiter-Glo (AID 824;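 active means viability at or below 27.92% in each of two runs, the all-compound median minus 4 SD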;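 further: 0% = 20 µM Hyamine control and 100% = vehicle cell control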). Particulars: 60 h, at 10 µM, active compounds read low.
Assay [6] in a line: inhibitors of the yeast RAM network, pilot screen, dse1pr::URA3 reporter, 5-FOA selection (AID 869;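 active means inhibition over a set limit, the all-compound mean plus 3 SD, in both replicate runs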;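 further: 0% = DMSO wells with no growth and 100% = 10 µM 1-NA-PP1 with full growth; RAM network block rescues cells from 5-FOA so hits raise OD615 growth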). Particulars: S. cerevisiae dse1pr::URA3 5-FOA growth, OD615, 2 d; at 10 µM; active compounds read high; strain carries analog-sensitive mutant Cbk1 kinase.
Assay [7] is described as follows: RAM signaling pathway blockade in yeast – S. cerevisiae, Pdr1DBD-CYC8 efflux-inhibited sensitized strain, primary screen (AID 1298;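 active means RAM network inhibition above 8.4% in each of two replicates, 3 SD over the compound average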;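 further: 0% = DMSO untreated cells without growth and 100% = 10 µM 1-NA-PP1 full growth; higher means more yeast growth rescued from 5-FOA killing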). The note with it: S. cerevisiae cbk1-as DSE1-URA3 strain, 5-FOA growth OD615, 2 d; at 50 µM; active compounds read high.

Turning to `COc1ccc(N(CC(=O)Nc2nc3ccc(C)cc3s2)S(=O)(=O)c2c(C)nn(C)c2C)cc1`, the growth inhibition in assay [1] was -5.89%; in assay [2], -16.3%. In assay [3], the viability increase is -7.24%. The viability in assay [4] is 64.9%; in assay [5], 57.1%. In assay [6], the inhibition was 1.33%. The RAM network inhibition in assay [7] is 6.79%.

As for `COc1ccc(Cl)cc1NC(=O)c1cnc2n(c1=O)CCS2`, the growth inhibition is -7.35% in assay [1] and 3.42% in assay [2]. Also, in assay [3], the viability increase was -4.43%. For the same compound, the viability in assay [4] was 94.5%; in assay [5] it was 89.2%. For the same compound, the inhibition in assay [6] was 2.78%. Further, in assay [7], the RAM network inhibition was 3.81%.

On to `O=C(O)CCCC(=O)Nc1c(F)c(F)c(F)c(F)c1F`, for which the growth inhibition is -5.5% in assay [1] and -6.27% in assay [2]. For the same compound, the viability increase in assay [3] was -1.85%. For the same compound, the viability in assay [4] is 90.4%; in assay [5] it was 94.4%. For the same compound, the inhibition in assay [6] was 0.175%. Also, in assay [7], the RAM network inhibition was -0.87%.

With `CC1CN(S(=O)(=O)c2ccc(C(=O)Nc3nnc(-c4ccc5c(c4)CCCC5)o3)cc2)CC(C)O1` (stereo unspecified), the figures for the growth inhibition in assay [1] and in assay [2] were -19.1% and 1.69%, respectively. Moreover, the viability increase in assay [3] was -5.17%. Moreover, the viability in assay [4] is 21.1% (active); in assay [5], 19.7% (active). The inhibition in assay [6] is 1.67%. The RAM network inhibition in assay [7] is 5.1%.

For the compound `O=C(Nc1nnc(-c2ccccc2)s1)c1ccc(Cl)c(S(=O)(=O)N2CCOCC2)c1`, the growth inhibition in assay [1] was -16.8%; in assay [2], -5.79%. In assay [3], the viability increase was -1.65%. The viability was 100% in assay [4] and 96.2% in assay [5]. Further, in assay [6], the inhibition is 2.61%. Besides, the RAM network inhibition in assay [7] is 1.72%.

For `Cc1nc2ccc(NC(=O)c3ccc(Cl)s3)cc2s1`, the growth inhibition was -7.99% in assay [1] and -7.74% in assay [2]. Also, the viability increase in assay [3] was -3.83%. Also, the figures for the viability in assay [4] and in assay [5] were 106% and 97.1%, respectively. Also, the inhibition in assay [6] is 1.84%. For the same compound, the RAM network inhibition in assay [7] is 4.46%.

As for `Cc1occc1C(=O)NCc1cccs1`, the growth inhibition in assay [1] was -6.07%; in assay [2], -2.95%. Also, the viability increase in assay [3] was -1.27%. The values for the viability in assay [4] and in assay [5] were 91% and 95.9%, respectively. Besides, in assay [6], the inhibition is 0.455%. Moreover, in assay [7], the RAM network inhibition was -0.16%.

As to `COc1cc(OC)c(Cl)cc1N`, the growth inhibition in assay [1] is -8.61%; in assay [2] it was -16.7%. The viability increase in assay [3] was -2.54%. The viability in assay [4] is 98%; in assay [5], 95.7%. Also, the inhibition in assay [6] was 1.47%. In addition, the RAM network inhibition in assay [7] was 2.8%.

Take `Cn1c(Cn2c(=O)sc3ccccc32)nnc1SCC(=O)N1CCCC1`: the figures for the growth inhibition in assay [1] and in assay [2] were -7.01% and -4.62%, respectively. In addition, the viability increase in assay [3] was 0.61%. Besides, the viability in assay [4] was 97%; in assay [5], 99.3%. The inhibition in assay [6] is 1.95%. Further, the RAM network inhibition in assay [7] was 6.71%.

As to `CC(C)n1c(=O)[nH]c2ccccc21`, the growth inhibition in assay [1] is -18.3%; in assay [2], -9.29%. Besides, the viability increase in assay [3] is -4.28%. The figures for the viability in assay [4] and in assay [5] were 89% and 89.8%, respectively. For the same compound, in assay [6], the inhibition was 0.575%. The RAM network inhibition in assay [7] is 2.88%.

As to `CC1CCCN(c2ncnc3c2cnn3-c2ccccc2)C1` (stereo unspecified), the growth inhibition in assay [1] is -2.51%; in assay [2], -4.29%. Besides, in assay [3], the viability increase was -2.92%. Moreover, the figures for the viability in assay [4] and in assay [5] were 77.5% and 73.5%, respectively. The inhibition in assay [6] was 0.15%. In assay [7], the RAM network inhibition is 4.59%.

As for `CCC1Oc2ccccc2N(CC(=O)NCCCN2CCOCC2)C1=O` (stereo unspecified), the growth inhibition in assay [1] was -2.59%; in assay [2], 4.67%. For the same compound, the viability increase in assay [3] was -1.49%. In addition, the viability in assay [4] was 109%; in assay [5], 105%. Also, the inhibition in assay [6] is 1.29%. The RAM network inhibition in assay [7] is 0.62%.

As to `COc1ccc(C2N(c3ccc(OC)cc3)C(=O)C3CCCN32)cc1` (stereo unspecified), the growth inhibition in assay [1] is -3.41%; in assay [2], 2.04%. For the same compound, the viability increase in assay [3] is -1.64%. Besides, the viability is 106% in assay [4] and 102% in assay [5]. In assay [6], the inhibition was 0.67%. In assay [7], the RAM network inhibition is -0.16%.

`CN1CCN(CCCNC(=O)c2ccc(CS(=O)(=O)c3ccc(Br)cc3)o2)CC1`: the growth inhibition is -7.34% in assay [1] and -12.5% in assay [2]. Further, the viability increase in assay [3] was -1.18%. In addition, the viability was 95.3% in assay [4] and 90.8% in assay [5]. Moreover, in assay [6], the inhibition is 1.38%. For the same compound, the RAM network inhibition in assay [7] is -0.99%.

With `O=C(Nc1ccccn1)c1cccc(S(=O)(=O)N2CCOCC2)c1`, the results for the growth inhibition in assay [1] and in assay [2] were 6.61% and -0.23%, respectively. For the same compound, in assay [3], the viability increase is -1.53%. The viability in assay [4] was 102%; in assay [5], 98.3%. Also, the inhibition in assay [6] was 1.09%. Further, the RAM network inhibition in assay [7] was 2.13%.

For the compound `CCOC(=O)Cn1c(=O)oc2cc(S(=O)(=O)NCc3cccs3)ccc21`, the growth inhibition in assay [1] was -3.16%; in assay [2], 1.21%. Further, in assay [3], the viability increase was -1.22%. The results for the viability in assay [4] and in assay [5] were 90.6% and 86.9%, respectively. Also, the inhibition in assay [6] was 0.73%. The RAM network inhibition in assay [7] was 0.2%.

In the case of `C=C(C)Cn1c(C(C)NC(=O)CCC)nc2ccccc21` (stereo unspecified), the values for the growth inhibition in assay [1] and in assay [2] were -26.1% and -7.25%, respectively. Moreover, in assay [3], the viability increase was -3.54%. Moreover, the viability is 83.9% in assay [4] and 86.7% in assay [5]. Moreover, the inhibition in assay [6] was 1.8%. Further, the RAM network inhibition in assay [7] is 0.47%.

Consider `CCOC(=O)CC1C(=O)NCCN1C(=O)c1cc2c(=O)n3cccc(C)c3nc2s1` (stereo unspecified), for which the growth inhibition in assay [1] was -11%; in assay [2], -11.3%. In addition, in assay [3], the viability increase was -3.53%. The viability in assay [4] was 98%; in assay [5], 98.8%. The inhibition in assay [6] was -0.035%. Further, the RAM network inhibition in assay [7] is -1.37%.
